Laboratory results: PMC5899023 (Nanomedicine : nanotechnology, biology, and medicine, 2018)
Several values for one entry are separate records, joined by “and”; a condition that tells them apart may be missing. Identical values can stand only once. Like-named read-outs stand apart in the source and are kept apart here.

Experiments:
[1] = test system: UACC 903 melanoma cell line; experiment: MTS cell viability, UACC 903; format: cell-based; conditions: Homo sapiens, UACC-903, 72 h, read-out: IC50 UACC 903
Summary of the method: (§1)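 MTS viability assay. Cells were grown at 37°C in humidified 5% CO2: melanoma lines UACC 903 and 1205 Lu (BRAF V600E) or C8161.Cl9 and MelJuSo (BRAF wild type), or normal […]. 5×10³ cells/well were treated 48 h after seeding for 72 h with rising concentrations of free or nanoliposomal test compound (nanoliposomal: 10–100 μmol/L). IC50 came from 3 independent experiments; group values are averages across the lines.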

[2] = test system: C8161.Cl9 melanoma cell line; experiment: MTS cell viability, C8161.Cl9; format: cell-based; conditions: 72 h, read-out: IC50 C8161.Cl9
Summary of the method: as §1

[3] = mouse, in vivo
[4] = test system: FF2441 normal human fibroblast cell line; experiment: MTS cell viability, FF2441; format: cell-based; conditions: FF2441, 72 h, read-out: IC50 FF2441
Summary of the method: as §1

Hemolytic activity = format: cell-based; conditions: human, human erythrocytes, 5% v/v suspension
Summary of the method: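 Erythrocytes from fresh EDTA-anticoagulated human blood, separated at 1,500 rpm for 10 min at 4°C using PBS. A 5% v/v suspension in PBS was exposed to free or nanoliposomal test compound (10–40 μmol/L), ethanol or empty liposome (negative controls), or 1% Triton X-100, at 37°C for 60 min. After a 12,000 rpm spin, supernatant A540 was read. % hemolysis = sample A540 / Triton A540 × 100.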

[5] = test system: normal cells FOM103 and FF2441; experiment: MTS cell viability, normal cells taken together; format: cell-based; conditions: FF2441, read-out: average IC50 for killing normal FOM103 and FF2441
Summary of the method: as §1

cPLA2 [6] = conditions: various in-vitro studies; ref [13], [37]; cited from earlier work
[7] = test system: 1205 Lu melanoma cell line; experiment: MTS cell viability, 1205 Lu; format: cell-based; conditions: Homo sapiens, 72 h, read-out: IC50 1205 Lu
Summary of the method: as §1

[8] = test system: FOM103 normal melanocytes; experiment: MTS cell viability, FOM103; format: cell-based; conditions: Melanocyte, 72 h, read-out: IC50 FOM103
Summary of the method: as §1

[9] = 14-day repeated dose study to identify the MTD; conditions: for % weight loss at day 14 in Swiss Webster mice: in DMSO, i.p. daily, 14 days
UACC 903 xenograft = UACC 903 xenograft tumor growth in nude mice; format: in vivo; conditions: for % in-vivo tumor inhibition at day 21 in Nude mice: in DMSO, i.p.
Summary of the method: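 Female athymic nude mice aged 3–4 weeks received 1×10⁶ UACC 903 cells in 0.2 mL DMEM/10% FBS subcutaneously above both rib cages. At day 8 (vascularized tumors of 50–75 mm³), mice were randomized (3/group, 2 tumors/mouse) and dosed daily i.p. with free test compound in DMSO (5 or 10 mg/kg) or DMSO vehicle for 3–4 weeks. Tumor dimensions and body weight were taken on alternate days; % inhibition was scored at day 21. Run twice independently.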

[10] = test system: four melanoma cell lines (UACC 903, 1205 Lu, C8161.Cl9, MelJuSo); experiment: MTS cell viability, melanoma cell lines taken together; format: cell-based
Summary of the method: as §1

cPLA2 [11] = target: T1, cPLA2 (Homo sapiens, UniProt P47712); experiment: cPLA2 activity assay; format: biochemical
T1 sequence (P47712 1-749): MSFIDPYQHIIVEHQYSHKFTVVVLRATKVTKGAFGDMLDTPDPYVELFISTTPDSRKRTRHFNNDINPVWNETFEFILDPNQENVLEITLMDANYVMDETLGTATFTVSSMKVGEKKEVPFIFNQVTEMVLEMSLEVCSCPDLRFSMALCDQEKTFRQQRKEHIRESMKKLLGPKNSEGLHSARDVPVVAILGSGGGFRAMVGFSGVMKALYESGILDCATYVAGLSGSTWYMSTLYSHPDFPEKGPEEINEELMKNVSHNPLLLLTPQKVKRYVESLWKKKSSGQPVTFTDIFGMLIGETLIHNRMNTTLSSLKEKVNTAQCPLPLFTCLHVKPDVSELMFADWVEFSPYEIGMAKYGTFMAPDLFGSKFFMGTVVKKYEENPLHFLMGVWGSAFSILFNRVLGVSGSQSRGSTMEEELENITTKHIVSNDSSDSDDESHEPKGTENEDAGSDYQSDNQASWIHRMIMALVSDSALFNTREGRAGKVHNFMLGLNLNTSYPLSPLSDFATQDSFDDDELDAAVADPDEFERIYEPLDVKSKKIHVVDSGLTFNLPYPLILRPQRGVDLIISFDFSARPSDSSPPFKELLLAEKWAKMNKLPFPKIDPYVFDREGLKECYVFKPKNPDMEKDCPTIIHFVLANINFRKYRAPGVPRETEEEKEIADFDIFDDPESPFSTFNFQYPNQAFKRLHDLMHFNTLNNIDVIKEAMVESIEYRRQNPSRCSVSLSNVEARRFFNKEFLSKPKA
Summary of the method: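 Colorimetric cPLA2 assay (commercial kit) on UACC 903 lysate made in Hepes pH 7.4 with 1 mM EDTA. sPLA2 was removed by 30 kDa cutoff filtration and iPLA2 was blocked with bromoenol lactone. Lysate was treated with free or nanoliposomal test compound (0.5–10 μmol/L); DMSO or empty nanoliposome defined 100% activity. Arachidonoyl thio-PC substrate ran for 1 h, then DTNB was added and absorbance read at 414 nm.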

In the case of `CCCCC/C=C\C/C=C\C/C=C\C/C=C\CCCC(=O)C(F)(F)F` [ATK, Arachidonyl trifluoromethyl ketone], the IC50 [1] is reported as 26.3 ± 2.1 µM, the IC50 [2] is reported as 18.6 ± 3.1 µM and the “% weight loss at day 14 in Swiss Webster mice” value (“% weight loss” below) [3] is reported as “Animal mortality occurred”. The IC50 [4] was 63.3 ± 10.3 µM, the hemolysis at 60 min (Hemolytic activity) was 2 to 3% and the hemolysis at 60 min, 40 μmol/L (Hemolytic activity) was 2.9%. For the same compound, the IC50 [5] was 60 µM, the “potency in inhibiting cPLA2 over sPLA2 and iPLA2” value (cPLA2 [6]) was 500 fold and the IC50 [7] was 26.1 ± 4.4 µM. The IC50 [8] was 57.9 ± 10.4 µM, the “% weight loss” value ([9]; 5 mg/kg body weight) was “No weight loss” and the “% weight loss” value ([9]; 10 mg/kg body weight) was 3.1 ± 3.52%. The “% weight loss” value ([9]; 15 mg/kg body weight) was 14.5% and 14.5 ± 0.95%, the “% weight loss” value ([9]; 20 mg/kg body weight) was “Death in 10 days” and the “% weight loss” value ([9]; 30 mg/kg body weight) was “Death in 8 days”. For the same compound, the MTD at 14 days ([9]; Swiss Webster, mouse, in vivo, ip) was 10 mg/kg, the “% in-vivo tumor inhibition at day 21 in Nude mice” value (UACC 903 xenograft; 5 mg/kg body weight) was 12.9 ± 6.30% and the “% in-vivo tumor inhibition at day 21 in Nude mice” value (UACC 903 xenograft; 10 mg/kg body weight) was 32.5 ± 5.73%. The “changes in body weight of tumor-bearing mice” value (UACC 903 xenograft; 5 and 10 mg/kg i.p. daily in DMSO) was “did not show any significant changes in body weight”, the “reduction in tumor volume” value (UACC 903 xenograft; free ATK in DMSO, 5 and 10 mg/kg (MTD) i.p. daily, 3-4 weeks) was “approximately 30%” and the “fold more effective at killing melanoma cells than normal cells” value ([10]; average melanoma versus average normal cells) was 3 fold. It also gave an IC50 ([10]; read-out: average IC50 for melanoma cells) of 22 µM and an IC50 (cPLA2 [11]) of 1.85 µM.
